By IC50 is commonly meant the point on the concentration scale where inhibition reaches its midpoint.

For data set [1], the target named is T1, Protein deacetylase HDAC6 (Homo sapiens, UniProt Q9UBN7).
T1 sequence (Q9UBN7 whole entry): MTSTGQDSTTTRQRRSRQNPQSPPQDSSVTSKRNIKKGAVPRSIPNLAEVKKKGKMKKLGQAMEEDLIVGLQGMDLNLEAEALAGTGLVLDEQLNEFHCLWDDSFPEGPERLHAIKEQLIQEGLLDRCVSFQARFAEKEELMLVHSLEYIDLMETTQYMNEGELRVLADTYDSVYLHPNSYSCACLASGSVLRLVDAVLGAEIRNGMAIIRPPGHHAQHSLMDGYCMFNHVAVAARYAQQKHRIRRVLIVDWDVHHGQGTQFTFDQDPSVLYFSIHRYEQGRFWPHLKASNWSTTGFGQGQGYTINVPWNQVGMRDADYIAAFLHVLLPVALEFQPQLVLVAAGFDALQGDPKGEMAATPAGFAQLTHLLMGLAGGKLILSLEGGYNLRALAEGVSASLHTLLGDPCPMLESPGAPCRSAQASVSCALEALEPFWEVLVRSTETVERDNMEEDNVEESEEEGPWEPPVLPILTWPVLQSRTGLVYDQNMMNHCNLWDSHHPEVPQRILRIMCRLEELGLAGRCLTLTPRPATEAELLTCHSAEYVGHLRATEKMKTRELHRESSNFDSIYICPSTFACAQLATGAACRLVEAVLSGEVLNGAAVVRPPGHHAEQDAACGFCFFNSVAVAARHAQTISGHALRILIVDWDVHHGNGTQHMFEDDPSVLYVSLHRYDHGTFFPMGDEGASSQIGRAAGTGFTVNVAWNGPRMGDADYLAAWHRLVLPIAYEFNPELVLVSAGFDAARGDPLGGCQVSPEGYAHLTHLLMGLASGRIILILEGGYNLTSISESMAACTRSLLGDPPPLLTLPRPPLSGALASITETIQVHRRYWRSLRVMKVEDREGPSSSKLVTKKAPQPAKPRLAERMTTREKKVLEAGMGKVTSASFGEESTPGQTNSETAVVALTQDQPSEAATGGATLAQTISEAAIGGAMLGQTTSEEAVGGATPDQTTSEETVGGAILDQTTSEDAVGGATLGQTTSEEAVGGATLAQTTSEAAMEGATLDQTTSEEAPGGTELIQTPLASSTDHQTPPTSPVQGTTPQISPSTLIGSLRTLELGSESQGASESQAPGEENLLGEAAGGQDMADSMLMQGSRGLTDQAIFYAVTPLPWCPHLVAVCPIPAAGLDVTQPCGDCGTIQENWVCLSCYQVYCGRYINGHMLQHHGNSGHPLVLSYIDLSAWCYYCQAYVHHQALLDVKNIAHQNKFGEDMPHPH
In words: Inhibition of full length C-terminal FLAG-tagged human recombinant HDAC6 expressed inSf9 insect cells. Further details: species or system Sf9.

The target of another data set is Histone deacetylase 1 (Homo sapiens, UniProt Q13547). The data set can be described thus: Inhibition of full length his6/FLAG-tagged human recombinant HDAC1(1 to 482 residues) expressed in Sf9 insect cells.
Sequence of Histone deacetylase 1 (Q13547 whole entry, the tested form may be a part): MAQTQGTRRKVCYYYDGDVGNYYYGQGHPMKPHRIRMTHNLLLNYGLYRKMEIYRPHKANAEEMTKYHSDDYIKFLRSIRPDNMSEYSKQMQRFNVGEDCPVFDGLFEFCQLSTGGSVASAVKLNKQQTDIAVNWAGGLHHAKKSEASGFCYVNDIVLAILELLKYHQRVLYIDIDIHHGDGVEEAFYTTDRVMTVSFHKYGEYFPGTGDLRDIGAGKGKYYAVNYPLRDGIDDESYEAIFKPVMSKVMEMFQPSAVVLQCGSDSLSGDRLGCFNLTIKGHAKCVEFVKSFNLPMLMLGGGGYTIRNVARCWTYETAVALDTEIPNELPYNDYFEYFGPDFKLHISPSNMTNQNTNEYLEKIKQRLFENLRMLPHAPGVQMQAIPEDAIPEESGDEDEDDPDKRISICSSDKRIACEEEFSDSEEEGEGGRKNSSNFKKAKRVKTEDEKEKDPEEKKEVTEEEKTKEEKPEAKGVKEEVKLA
Another data set addresses T2, Histone deacetylase 8 (Homo sapiens, UniProt Q9BY41).
T2 sequence (Q9BY41 whole entry): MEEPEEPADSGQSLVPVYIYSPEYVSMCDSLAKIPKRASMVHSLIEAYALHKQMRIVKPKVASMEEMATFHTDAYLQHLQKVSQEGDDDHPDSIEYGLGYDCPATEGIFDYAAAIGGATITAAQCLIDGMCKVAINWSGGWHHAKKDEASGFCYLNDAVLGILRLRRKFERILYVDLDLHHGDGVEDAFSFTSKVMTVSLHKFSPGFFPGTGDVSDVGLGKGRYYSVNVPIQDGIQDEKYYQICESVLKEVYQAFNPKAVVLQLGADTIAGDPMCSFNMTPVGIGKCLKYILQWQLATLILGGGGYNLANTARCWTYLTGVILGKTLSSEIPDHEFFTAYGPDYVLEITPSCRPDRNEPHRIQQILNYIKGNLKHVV
In words: Inhibition of full length C-terminal his-tagged human recombinant HDAC8 expressed in Sf9 insect cells.

The next data set has as its target Histone deacetylase 3 (Homo sapiens, UniProt O15379). The data set can be described thus: Inhibition of full length C-terminal his6/FLAG-tagged human recombinant HDAC3 ([…]) expressed in Sf9 insect cells.
In data set [2] the target is Protein deacetylase HDAC6 (Homo sapiens) (UniProt Q9UBN7). In words: Inhibition of HDAC6 in human NCI-H522 cells assessed as increase in acetylation of tubulin at 5 uM measured for 3 days by Western blot analysis. The data set is classed as cell-based. The following applies: time 3.0 day.
The next data set addresses Histone deacetylase 2 (Homo sapiens, UniProt Q92769).
The test system of data set [3] is NCI-H522. The data set can be described thus: Cytotoxicity against human NCI-H522 cells assessed as reduction in cell survival at 1 to 5 uM incubated for 3 days in presence of ferroptosis inhibitor, liproxstatin-1 by methylene blue staining based analysis. As to conditions: dose 1-5 µM, time 3.0 day. In kind it is functional.
A further data set has as its target Histone deacetylase 4 (Homo sapiens, UniProt P56524). In words: Inhibition of […] N-terminal GST/C-terminal his-tagged human recombinant HDAC4 (627 to 1084 residues) expressed in Sf9 insect cells.
The test system of another data set is HCT-116. The data set can be described thus: Cytotoxicity against human HCT-116 cells assessed as reduction in cell viability incubated for 30 mins by methylene blue staining based analysis. As to conditions: HCT-116, 0.5 h.
The test system of data set [4] is NCI-H522. The data set can be described thus: Cytotoxicity against human NCI-H522 cells assessed as reduction in cell viability incubated for 30 mins by methylene blue staining based analysis. As to conditions: NCI-H522, 0.5 h.
Data set [5] in a line: Cytotoxicity against human WI-38 cells assessed as reduction in cell survival incubated for 30 mins by methylene blue staining based analysis.
Data set [6] relates to NCI-H522. In words: Induction of ferroptosis in human NCI-H522 cells assessed as induction of lipid peroxidase accumulation at 10 uM incubated for 4 days in presence of Lipoxstatin-1 by C11-BODIPY-581/591 staining based flow cytometry analysis. In kind it is functional, cell-based.
The subject of data set [7] is NCI-H522. In words: Induction of ferroptosis in human NCI-H522 cells assessed as viability at 20 uM incubated after 8 to 12 hrs by microscopic analysis. In kind it is functional, cell-based. As to conditions: time lower 8.0 hrs, time upper […]. Summed up:
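Time-lapse imaging used NCI-H522 cells adhered overnight and equilibrated to 10% CO2, held in sealed flasks on a 37 °C stage. Frames were taken every 12 min, 300 in total, with a ×40 objective. For Kaplan–Meier curves, at least 100 cells were scored, with death counted per 1 h or 0.2 h interval.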

The subject of data set [8] is NCI-H522. The data set can be described thus: Induction of cell cycle arrest in human NCI-H522 cells assessed as accumulation at G1 phase 5 uM incubated for 24 to 72 hrs by PI staining based flow cytometric analysis. The data set is classed as functional. The following applies: time lower […], time upper […]. For orientation: A flow cytometer gives signals particle by particle.

In data set [9] the test system is NCI-H522. In words: Induction of cell cycle arrest in human NCI-H522 cells assessed as accumulation at G2/M phase 5 uM incubated for 24 to 72 hrs by PI staining based flow cytometric analysis. As to conditions: time lower […], time upper […]. The data set is classed as functional.
Data set [10] concerns NCI-H522. In words: Induction of cell cycle arrest in human NCI-H522 cells assessed as accumulation at S phase 5 uM incubated for 24 to 72 hrs by PI staining based flow cytometric analysis. The data set is classed as functional. The following applies: time lower […], time upper […].
In data set [11] the test system is NCI-H522. In words: Cytotoxicity against human NCI-H522 cells assessed as reduction in cell survival at […] incubated for 3 days by methylene blue staining based analysis. In kind it is functional. The following applies: dose 2.5 µM, time 3.0 day.
Data set [12] is described as follows: Neurotoxicity in human SH-SY5Y cells assessed as decrease in cell viability at 20 to 80 uM incubated for 3 days. As to conditions: 72 h, dose 20-80 µM, time 3 day. The data set is classed as toxicity, cell-based. In short, it runs like this: (§1)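 SH-SY5Y cells were grown on poly-D-lysine in DMEM/F12 with 10% FBS and seeded at 15,000/well 36 h before dosing, with DMSO as vehicle. Viability was read by MTT: 2 h at 37 °C, then solubilization for 1 h and absorbance at 570. Data are triplicates from three separate experiments.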

Data set [13] concerns NCI-H522. In words: Cytotoxicity against human NCI-H522 cells assessed as reduction in cell survival at 1 to 5 uM incubated for 3 days in presence of Methyl 7-(2-ethynylthiazole-4-carboxamido)heptanoate by methylene blue staining based analysis. The data set is classed as functional. As to conditions: dose 1-5 µM, time 3.0 day. Summed up:
(§2)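 Cells (5000/well, n = 3, DMEM with 10% serum, 37 °C, 5% CO2) were treated the day after plating and kept for three days. […] Survival was expressed relative to DMSO.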

A short description of data set [14]: Neurotoxicity in human SH-SY5Y cells assessed as decrease in cell viability at 6.665 uM incubated for 3 days. The data set is classed as toxicity, cell-based. The following applies: 72 h, time 3 day. Summed up: as §1
Data set [15] deals with NCI-H522. The data set can be described thus: Cytotoxicity against human NCI-H522 cells assessed as reduction in cell survival at 1 to 5 uM incubated for 3 days in presence of 2-Bromo-N-(7-(hydroxyamino)-7-oxoheptyl)thiazole-4-carboxamide by methylene blue staining based analysis. The data set is classed as functional. As to conditions: dose 1-5 µM, time 3.0 day. In short, it runs like this: as §2

Data set [16] can be described thus: Neurotoxicity in human SH-SY5Y cells assessed as decrease in cell viability at 1.665 to 6.665 uM incubated for 3 days. The data set is classed as toxicity, cell-based. The following applies: 72 h, dose 1.665-6.665 µM, time 3 day. Summed up: as §1

Calls of active or inactive are those of the source. The rule behind the calls is not given here.

Sequence of Histone deacetylase 3 (O15379 whole entry): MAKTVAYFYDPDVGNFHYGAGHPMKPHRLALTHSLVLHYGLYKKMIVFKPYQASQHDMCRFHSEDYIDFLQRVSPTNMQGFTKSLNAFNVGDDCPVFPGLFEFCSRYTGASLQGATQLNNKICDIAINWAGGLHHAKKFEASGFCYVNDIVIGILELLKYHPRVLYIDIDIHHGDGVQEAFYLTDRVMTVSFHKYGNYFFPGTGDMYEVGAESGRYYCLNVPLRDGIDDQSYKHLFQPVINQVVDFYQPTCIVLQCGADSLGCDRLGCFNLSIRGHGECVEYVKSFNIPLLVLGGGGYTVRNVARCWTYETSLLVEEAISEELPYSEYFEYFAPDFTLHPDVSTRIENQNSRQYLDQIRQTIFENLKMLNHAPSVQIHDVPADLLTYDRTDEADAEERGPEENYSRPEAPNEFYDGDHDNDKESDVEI
Sequence of Histone deacetylase 2 (Q92769 whole entry): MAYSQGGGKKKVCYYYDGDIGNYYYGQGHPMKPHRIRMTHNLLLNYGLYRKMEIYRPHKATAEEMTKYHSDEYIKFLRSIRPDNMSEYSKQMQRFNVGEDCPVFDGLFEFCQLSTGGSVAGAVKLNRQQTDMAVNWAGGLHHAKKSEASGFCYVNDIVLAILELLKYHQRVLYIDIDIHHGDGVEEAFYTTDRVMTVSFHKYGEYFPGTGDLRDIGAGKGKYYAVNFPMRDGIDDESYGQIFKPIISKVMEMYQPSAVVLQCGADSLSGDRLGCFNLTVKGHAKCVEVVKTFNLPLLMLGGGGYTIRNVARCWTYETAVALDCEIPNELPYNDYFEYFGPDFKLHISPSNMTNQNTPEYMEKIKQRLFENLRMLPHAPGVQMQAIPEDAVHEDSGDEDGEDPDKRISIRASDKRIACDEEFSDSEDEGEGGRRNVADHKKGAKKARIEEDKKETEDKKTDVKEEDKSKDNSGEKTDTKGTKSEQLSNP
Sequence of Histone deacetylase 4 (P56524 whole entry, the tested form may be a part): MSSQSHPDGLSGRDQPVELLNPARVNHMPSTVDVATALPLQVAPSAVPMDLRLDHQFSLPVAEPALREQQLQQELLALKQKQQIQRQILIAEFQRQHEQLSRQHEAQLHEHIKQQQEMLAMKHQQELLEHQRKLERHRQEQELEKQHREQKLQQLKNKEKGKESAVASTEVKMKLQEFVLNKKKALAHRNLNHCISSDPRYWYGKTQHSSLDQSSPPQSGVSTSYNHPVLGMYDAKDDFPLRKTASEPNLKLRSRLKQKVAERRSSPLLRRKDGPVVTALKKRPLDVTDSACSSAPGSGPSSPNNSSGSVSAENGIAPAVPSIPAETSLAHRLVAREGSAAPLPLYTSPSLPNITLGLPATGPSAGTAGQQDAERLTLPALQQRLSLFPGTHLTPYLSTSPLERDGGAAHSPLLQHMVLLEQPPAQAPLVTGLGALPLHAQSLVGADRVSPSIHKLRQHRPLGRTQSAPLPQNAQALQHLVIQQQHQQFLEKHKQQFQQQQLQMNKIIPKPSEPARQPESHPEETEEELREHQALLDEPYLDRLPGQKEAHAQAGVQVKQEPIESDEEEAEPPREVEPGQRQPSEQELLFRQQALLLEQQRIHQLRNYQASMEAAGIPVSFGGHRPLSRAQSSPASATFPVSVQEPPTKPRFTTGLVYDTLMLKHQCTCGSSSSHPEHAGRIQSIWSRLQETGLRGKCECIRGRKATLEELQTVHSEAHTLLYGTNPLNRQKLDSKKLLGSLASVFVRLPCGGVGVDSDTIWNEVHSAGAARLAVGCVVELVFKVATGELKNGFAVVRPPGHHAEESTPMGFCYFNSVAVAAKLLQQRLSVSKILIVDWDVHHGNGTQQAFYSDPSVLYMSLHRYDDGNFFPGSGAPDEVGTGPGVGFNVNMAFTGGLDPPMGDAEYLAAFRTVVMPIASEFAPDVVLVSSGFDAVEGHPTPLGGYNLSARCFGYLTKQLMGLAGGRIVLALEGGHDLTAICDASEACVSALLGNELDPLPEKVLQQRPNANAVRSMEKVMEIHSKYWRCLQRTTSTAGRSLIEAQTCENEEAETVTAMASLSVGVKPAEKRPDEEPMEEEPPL

For `C#Cc1nc(/C=C/C(=O)NO)cs1`, the IC50 in [1] amounted to 0.16 µM; on Histone deacetylase 1, 0.89 µM; at Histone deacetylase 8 it was 1.8 µM; at Histone deacetylase 3, 1.1 µM; against Histone deacetylase 2 it was 1.7 µM. Moreover, the inhibition result in data set [2] is “Active”.
Regarding `O=C(CCCCC/C=C\c1csc(Br)n1)NO`, the outcome in the data set on NCI-H522 [3] was Active.
On to `C#Cc1nc(/C=C/CCCCCC(=O)NO)cs1`, for which the IC50 at Histone deacetylase 4 is 8.6 µM; in [1], 0.01 µM; at Histone deacetylase 1, 0.072 µM; with HCT-116, 4.96 µM; on Histone deacetylase 8 it was 0.27 µM; at Histone deacetylase 3, 0.091 µM. In the data set with NCI-H522 [4], the IC50 worked out at 1.59 µM.
Regarding `C#Cc1nc(C2=C(C)[C@@H](O)CC2)cs1`, the IC50 at 30 min in [5] worked out at 15.1 µM. The result in the data set with NCI-H522 [6] and with NCI-H522 [7] was Active.
With `C#Cc1nc(/C=C\CCCCCC(=O)OCC)cs1`, the result in the data set with NCI-H522 [3] was Active.
`O=C(CCCCCCC(=O)Nc1ccccc1)NO` [VORINOSTAT]: the outcome in the data set with NCI-H522 [8], in the data set on NCI-H522 [9] and with NCI-H522 [10] was Active.
Take `C#Cc1nc(/C=C\CCCCCC(=O)NO)cs1`: the IC50 stood at 0.025 µM in data set [1]; 0.13 µM at Histone deacetylase 1; 1.19 µM in the data set on HCT-116; 0.47 µM on Histone deacetylase 8; 0.3 µM at Histone deacetylase 3; 1.07 µM in the data set with NCI-H522 [4]. Further, in the data set on NCI-H522 [3], the result was Active.
As to `C#Cc1nc(/C=C/C=C/C(=O)NO)cs1`, the IC50 turned out to be 2.1 µM at Histone deacetylase 4; 0.16 µM in [1]; 1 µM on Histone deacetylase 1; 0.67 µM at Histone deacetylase 8; 3.1 µM on Histone deacetylase 3; 1.2 µM against Histone deacetylase 2. Also, in the data set with NCI-H522 [11], the outcome was Active.
Take `C#Cc1nc(C=CCCCCCC(=O)NO)cs1`: the IC50 in the data set on HCT-116 was 3.42 µM; with NCI-H522 [4], 1.67 µM.
In the case of `O=C(CCCCCCNC(=O)c1csc(Br)n1)NO`, the Activity entry in data set [12] and in data set [14] was “Toxic” throughout. In addition, the outcome in the data set with NCI-H522 [13] and in the data set on NCI-H522 [3] was Active.
For the compound `C#Cc1nc(C(=O)NCCCCCCC(=O)OC)cs1`, the outcome with NCI-H522 [15] and in the data set with NCI-H522 [3] was Active. Besides, in data set [16], the Activity result is “Toxic”.

(Values after ChEMBL document CHEMBL5096224, “First-in-Class Dual Mechanism Ferroptosis-HDAC Inhibitor Hybrids” (J Med Chem, 2022).)
